This passage reports MIC and Ratio results from ChEMBL document CHEMBL4152320, “Discovery and development of novel salicylate synthase (MbtI) furanic inhibitors as antitubercular agents” (Eur J Med Chem, 2018).

Usually MIC stands for the lowest concentration that inhibits growth of the organism. Lower therefore signals inhibition by little substance.

Assay [1] deals with Mycobacterium tuberculosis. Description: Antimycobacterial activity against Mycobacterium bovis BCG in 7H9 medium. The conditions noted are these: variant bovis BCG. The assay is classed as functional. An outline of the steps: (§1)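 M. bovis BCG MIC determined in liquid medium, comparing iron conditions: cells grown in 7H9/OADC (high iron) versus low-iron chelated Sauton's medium.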

Assay [2] has as its system Mycobacterium tuberculosis. Kind of assay: Ratio of MIC for Mycobacterium bovis BCG in 7H9 medium to MIC for Mycobacterium bovis BCG in low iron containing medium. The assay is classed as functional, variant bovis BCG.
In assay [3] the test system is Mycobacterium tuberculosis. Kind of assay: Antimycobacterial activity against Mycobacterium bovis BCG in low iron containing medium. The conditions noted are these: variant bovis BCG. Type of assay: functional. An outline of the steps: as §1

The structures appear in SMILES notation. In brackets after ≈: the same amount, converted by molar mass.

With `O=C(O)c1ccc(-c2ccc([N+](=O)[O-])cc2)o1`, the MIC came out at 240 µM (≈ 56 µg/mL) in assay [1] and 80 µM (≈ 18.7 µg/mL) in assay [3]. In addition, the Ratio in assay [2] was determined as 3.
